Laboratory results from ChEMBL document CHEMBL1828563, “Synthesis and biological evaluation of 3-(1H-imidazol- and triazol-1-yl)-2,2-dimethyl-3-[4-(naphthalen-2-ylamino)phenyl]propyl derivatives as small molecule inhibitors of retinoic acid 4-hydroxylase (CYP26)” (J Med Chem, 2011).
Each block holds one molecule with its values, some of them ahead of it. Calls of active or inactive are those of the source. No cut-off for these calls is given here.

Experiments:
[1] = biological target: T1, Cytochrome P450 26A1 (Homo sapiens, UniProt O43174); test: Inhibition of human CYP26A1 assessed using [11,12-3H]ATRA as substrate by scintillation counting
T1 sequence (O43174 whole entry): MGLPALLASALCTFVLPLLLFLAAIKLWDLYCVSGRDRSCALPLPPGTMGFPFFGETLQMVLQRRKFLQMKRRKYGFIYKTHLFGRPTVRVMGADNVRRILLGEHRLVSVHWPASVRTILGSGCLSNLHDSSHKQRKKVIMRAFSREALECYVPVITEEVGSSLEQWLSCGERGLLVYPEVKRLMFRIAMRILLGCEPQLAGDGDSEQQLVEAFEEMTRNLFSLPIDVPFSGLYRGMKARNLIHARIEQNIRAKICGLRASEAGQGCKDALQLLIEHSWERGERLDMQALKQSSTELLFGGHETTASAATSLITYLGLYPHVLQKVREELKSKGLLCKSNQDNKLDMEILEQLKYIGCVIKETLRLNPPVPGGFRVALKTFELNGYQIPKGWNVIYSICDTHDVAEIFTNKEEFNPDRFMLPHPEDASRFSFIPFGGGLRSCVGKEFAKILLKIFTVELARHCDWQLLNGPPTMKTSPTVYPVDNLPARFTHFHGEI
How it was run: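 CYP26 source: microsomes from MCF-7 cells pretreated 24 h with ATRA to induce CYP26, isolated by differential centrifugation. 50 μg microsomal protein in 50 mM Tris pH 7.4, 150 mM KCl, 10 mM MgCl₂, 0.02% BSA, 2 mM NADPH, 10 nM ATRA plus 0.1 μCi ³H-ATRA. Inhibitor 1–1000 nM, 1 h at 37 °C. Acetonitrile quench, retinoids resolved on C18 HPLC.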

[2] = test system: SH-SY5Y; test: Increase in CYP26A1 mRNA expression in human SH-SY5Y cells at 1 uM after 72 hrs by RT-PCR analysis in the presence of 0.1 uM all-trans-retinoic acid; type: functional
How it was run: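 SH-SY5Y cells grown in RPMI 1640 with 10% FCS and 2 mM L-glutamine. Treated 72 h with 0.1 μM ATRA plus inhibitor at 1 μM; inhibitors in ethanol diluted in medium. Total RNA reverse transcribed for TaqMan real-time PCR of CYP26A1, normalized to β-actin. Fold increase relative to cells given […]; mean ± SD, n = 6.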

[3] = biological target: T2, CYP1A2 (Homo sapiens, UniProt P05177); test: Inhibition of CYP1A2 in human liver microsomes at 0.4 uM; type: ADME, Microsome
T2 sequence (P05177 whole entry): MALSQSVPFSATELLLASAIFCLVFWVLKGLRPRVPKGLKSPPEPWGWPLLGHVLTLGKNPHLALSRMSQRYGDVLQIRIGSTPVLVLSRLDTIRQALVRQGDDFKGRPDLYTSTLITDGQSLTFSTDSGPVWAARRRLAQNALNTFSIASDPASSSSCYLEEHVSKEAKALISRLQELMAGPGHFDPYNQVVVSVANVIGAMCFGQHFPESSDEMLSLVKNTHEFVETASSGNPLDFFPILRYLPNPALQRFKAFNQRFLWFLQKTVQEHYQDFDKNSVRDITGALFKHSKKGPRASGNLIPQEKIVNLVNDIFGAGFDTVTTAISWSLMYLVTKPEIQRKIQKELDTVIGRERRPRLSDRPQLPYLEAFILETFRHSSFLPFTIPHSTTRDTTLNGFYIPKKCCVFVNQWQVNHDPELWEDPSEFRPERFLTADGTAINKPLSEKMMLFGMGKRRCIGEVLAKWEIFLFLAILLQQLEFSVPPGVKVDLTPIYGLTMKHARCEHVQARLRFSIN

[4] = biological target: CYP3A4 (Homo sapiens, UniProt P08684); test: Inhibition of CYP3A4 in human liver microsomes at 0.4 uM; type: ADME, Microsome
[5] = biological target: CYP2C9 (Homo sapiens, UniProt P11712); test: Inhibition of CYP2C9 in human liver microsomes at 0.4 uM; type: ADME, Microsome
[6] = biological target: CYP2C19 (Homo sapiens, UniProt P33261); test: Inhibition of CYP2C19 in human liver microsomes at 0.4 uM; type: ADME, Microsome
[7] = biological target: CYP2D6 (Homo sapiens, UniProt P10635); test: Inhibition of CYP2D6 in human liver microsomes at 0.4 uM; type: ADME, Microsome
[8] = biological target: T3, Cytochrome P450 1A2 (Homo sapiens, UniProt P05177); test: Inhibition of CYP1A2 in human liver microsomes; type: ADME, Microsome
T3 sequence (P05177 whole entry): T2 sequence (P05177 whole entry)

[9] = biological target: Cytochrome P450 3A4 (Homo sapiens, UniProt P08684); test: Inhibition of CYP3A4 in human liver microsomes; type: ADME, Microsome
[10] = biological target: Cytochrome P450 2C9 (Homo sapiens, UniProt P11712); test: Inhibition of CYP2C9 in human liver microsomes; type: ADME, Microsome
[11] = biological target: Cytochrome P450 2C19 (Homo sapiens, UniProt P33261); test: Inhibition of CYP2C19 in human liver microsomes; type: ADME, Microsome
[12] = biological target: Cytochrome P450 2D6 (Homo sapiens, UniProt P10635); test: Inhibition of CYP2D6 in human liver microsomes; type: ADME, Microsome
[13] = Half-life in human liver microsomes; type: ADME, Microsome
[14] = biological target: T1, Cytochrome P450 26A1; test: Inhibition of CYP26 in human MCF-7 cell microsomes

CYP3A4, sequence (P08684 whole entry): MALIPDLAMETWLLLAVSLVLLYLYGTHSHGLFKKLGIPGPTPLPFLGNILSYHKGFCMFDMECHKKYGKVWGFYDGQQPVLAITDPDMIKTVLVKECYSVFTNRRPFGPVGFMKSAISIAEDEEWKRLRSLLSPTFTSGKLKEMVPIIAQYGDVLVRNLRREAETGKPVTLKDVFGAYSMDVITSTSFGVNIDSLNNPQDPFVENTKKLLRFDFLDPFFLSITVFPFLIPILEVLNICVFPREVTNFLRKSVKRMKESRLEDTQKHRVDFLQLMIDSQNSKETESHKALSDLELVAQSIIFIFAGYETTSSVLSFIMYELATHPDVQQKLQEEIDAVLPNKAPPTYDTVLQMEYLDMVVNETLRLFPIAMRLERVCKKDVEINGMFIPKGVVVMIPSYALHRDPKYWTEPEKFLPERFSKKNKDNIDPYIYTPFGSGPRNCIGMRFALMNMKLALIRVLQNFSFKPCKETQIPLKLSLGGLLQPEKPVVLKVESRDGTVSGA
CYP2D6, sequence (P10635 whole entry): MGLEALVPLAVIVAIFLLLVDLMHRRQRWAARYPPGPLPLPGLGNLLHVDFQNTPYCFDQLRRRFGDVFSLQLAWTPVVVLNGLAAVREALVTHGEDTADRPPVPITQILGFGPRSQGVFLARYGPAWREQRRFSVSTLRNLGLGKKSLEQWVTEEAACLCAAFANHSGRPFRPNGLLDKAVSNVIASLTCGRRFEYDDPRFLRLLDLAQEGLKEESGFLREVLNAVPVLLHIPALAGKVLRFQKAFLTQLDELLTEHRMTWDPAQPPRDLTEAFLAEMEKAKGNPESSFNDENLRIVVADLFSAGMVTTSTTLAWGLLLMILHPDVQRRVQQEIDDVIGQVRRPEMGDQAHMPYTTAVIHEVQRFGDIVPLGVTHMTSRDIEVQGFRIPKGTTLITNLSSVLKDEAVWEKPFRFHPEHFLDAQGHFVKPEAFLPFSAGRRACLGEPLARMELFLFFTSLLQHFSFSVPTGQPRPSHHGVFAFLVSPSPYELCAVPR
CYP2C19, sequence (P33261 whole entry): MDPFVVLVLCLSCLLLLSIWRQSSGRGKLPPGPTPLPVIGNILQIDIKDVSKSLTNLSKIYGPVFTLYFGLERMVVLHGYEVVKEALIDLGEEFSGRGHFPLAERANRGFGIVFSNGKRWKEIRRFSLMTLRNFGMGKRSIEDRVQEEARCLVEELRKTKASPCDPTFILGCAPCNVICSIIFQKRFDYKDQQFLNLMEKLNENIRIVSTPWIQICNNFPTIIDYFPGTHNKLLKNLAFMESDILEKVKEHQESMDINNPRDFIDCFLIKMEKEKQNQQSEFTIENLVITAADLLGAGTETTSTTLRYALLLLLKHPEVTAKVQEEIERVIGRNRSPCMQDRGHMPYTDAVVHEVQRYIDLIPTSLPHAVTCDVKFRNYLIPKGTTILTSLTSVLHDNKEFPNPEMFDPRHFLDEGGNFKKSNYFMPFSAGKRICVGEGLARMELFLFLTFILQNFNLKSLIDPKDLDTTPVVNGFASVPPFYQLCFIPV
Cytochrome P450 2C9, sequence (P11712 whole entry): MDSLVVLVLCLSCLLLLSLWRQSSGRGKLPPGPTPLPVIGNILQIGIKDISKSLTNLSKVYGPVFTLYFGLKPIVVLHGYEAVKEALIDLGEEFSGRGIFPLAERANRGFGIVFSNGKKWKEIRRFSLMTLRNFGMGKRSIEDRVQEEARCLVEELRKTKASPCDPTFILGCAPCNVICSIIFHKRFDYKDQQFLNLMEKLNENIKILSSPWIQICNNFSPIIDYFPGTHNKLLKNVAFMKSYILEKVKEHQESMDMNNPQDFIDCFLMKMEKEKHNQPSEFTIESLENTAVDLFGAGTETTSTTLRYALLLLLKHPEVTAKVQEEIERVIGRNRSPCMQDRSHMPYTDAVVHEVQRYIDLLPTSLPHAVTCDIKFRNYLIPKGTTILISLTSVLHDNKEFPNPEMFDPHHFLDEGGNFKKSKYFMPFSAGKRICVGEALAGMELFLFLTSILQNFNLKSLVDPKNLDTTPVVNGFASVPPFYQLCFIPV
CYP2C9, sequence (P11712 whole entry): as above
Cytochrome P450 3A4, sequence (P08684 whole entry): as the sequence (P08684 whole entry) above
Cytochrome P450 2D6, sequence (P10635 whole entry): as the sequence (P10635 whole entry) above
Cytochrome P450 2C19, sequence (P33261 whole entry): as the sequence (P33261 whole entry) above

IC50 [1]: 500 nM
SMILES: c1ccc(C(c2ccc(Nc3ccc4ccccc4c3)cc2)n2ccnc2)cc1 (stereo unspecified)

IC50 [1]: 400 nM
SMILES: CC(C)(C(=O)OCc1ccccc1)C(c1ccc(Nc2ccc3ccccc3c2)cc1)n1ccnc1 (stereo unspecified)

IC50 [10]: 8000 nM
half-life [13]: 5.02 h
SMILES: COC(=O)C(C)(C)C(c1ccc(Nc2ccc3ccccc3c2)cc1)n1ccnc1 (stereo unspecified)
Activity [2]: Active

IC50 [1]: 12 nM
inhibition at 0.4 µM [3]: 15%
inhibition at 0.4 µM [4]: 86%
inhibition at 0.4 µM [5]: 45%
inhibition at 0.4 µM [6]: 14%
inhibition at 0.4 µM [7]: 13%
SMILES: CNC(=O)C(C)(C)C(c1ccc(Nc2ccc3ccccc3c2)cc1)n1ccnc1 (stereo unspecified)
Activity [2]: Active

IC50 [1]: 50 nM
SMILES: CC(C)(C(N)=O)C(c1ccc(Nc2ccc3ccccc3c2)cc1)n1ccnc1 (stereo unspecified)
fold change (FC) [2]: 4.1

IC50 [1]: 75 nM
inhibition at 0.4 µM [3]: 11%
inhibition at 0.4 µM [4]: 95%
inhibition at 0.4 µM [5]: 52%
inhibition at 0.4 µM [6]: 21%
inhibition at 0.4 µM [7]: 29%
SMILES: CN(C)C(=O)C(C)(C)C(c1ccc(Nc2ccc3ccccc3c2)cc1)n1ccnc1 (stereo unspecified)

IC50 [1]: 300 nM
SMILES: CC(C)(C(=O)O)C(c1ccc(Nc2ccc3ccccc3c2)cc1)n1ccnc1 (stereo unspecified)

More lines, now with the values behind:

SMILES: CCCCOC(=O)C(C)(C)C(c1ccc(Nc2ccc3ccccc3c2)cc1)n1ccnc1 (stereo unspecified)
IC50 [1]: 200 nM

SMILES: CCCCCOC(=O)C(C)(C)C(c1ccc(Nc2ccc3ccccc3c2)cc1)n1ccnc1 (stereo unspecified)
IC50 [1]: 140 nM

SMILES: COC(=O)C(C)(C)C(c1ccc(Nc2ccc3ccccc3c2)cc1)n1cncn1 (stereo unspecified)
IC50 [1]: 0.35 nM
fold change (FC) [2]: 5.2
inhibition at 0.4 µM [3]: 10%
inhibition at 0.4 µM [4]: 22%
inhibition at 0.4 µM [5]: 38%
inhibition at 0.4 µM [6]: 16%
inhibition at 0.4 µM [7]: -2%
IC50 [8]: 10900 nM
IC50 [9]: 330 nM
IC50 [10]: 21400 nM
IC50 [11]: 3140 nM
IC50 [12]: 1800 nM
half-life [13]: 3.73 h
IC50 [14]: 0.3 nM

SMILES: CC(C)OC(=O)C(C)(C)C(c1ccc(Nc2ccc3ccccc3c2)cc1)n1ccnc1 (stereo unspecified)
IC50 [1]: 290 nM

SMILES: CC(C)(C(=O)O)C(c1ccc(Nc2ccc3ccccc3c2)cc1)n1cncn1 (stereo unspecified)
IC50 [1]: > 1000 nM

SMILES: CCOC(=O)C(C)(C)C(c1ccc(Nc2ccc3ccccc3c2)cc1)n1ccnc1 (stereo unspecified)
IC50 [1]: 0.35 nM
fold change (FC) [2]: 5.8
inhibition at 0.4 µM [3]: 20%
inhibition at 0.4 µM [4]: 61%
inhibition at 0.4 µM [5]: 43%
inhibition at 0.4 µM [6]: 30%
inhibition at 0.4 µM [7]: 15%

SMILES: C[C@H]([C@@H](c1ccc(Nc2nc3ccccc3s2)cc1)n1ccnc1)N(C)C
IC50 [10]: 11000 nM

SMILES: CC(C)NC(=O)C(C)(C)C(c1ccc(Nc2ccc3ccccc3c2)cc1)n1ccnc1 (stereo unspecified)
IC50 [1]: 120 nM

SMILES: CNC(=O)C(C)(C)C(c1ccc(Nc2ccc3ccccc3c2)cc1)n1cncn1 (stereo unspecified)
IC50 [1]: 350 nM

SMILES: COc1ccc2cc(Nc3ccc(C(n4ccnc4)C(C)(C)CO)cc3)ccc2c1 (stereo unspecified)
IC50 [1]: 40 nM
fold change (FC) [2]: 3.7
